We go through 39 compounds from PubChem BioAssay AID504338 (NMMLSC, 2011).

Values without a mark were called inactive. Active and inactive are the calls of the source.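 The calls were made as follows: active = GFP response vs DMSO above 150% with enough events counted; inconclusive = fewer than 70 events counted for a yeast strain; inactive = the rest.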

A short description of the assay: yeast TOR reporter LAP4-GFP retest – cell-based, third cherry pick, flow cytometry, confirmation (AID 504338).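 Also: ratio to plate DMSO wells so 100% equals DMSO level rather than 0%.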 The following applies: S. cerevisiae LAP4-GFP strain, 3 h, at 10 µM, stronger effect = higher value. The procedure, abridged:
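System: Saccharomyces cerevisiae strain expressing LAP4-GFP fusion protein. Quantity: cells at 0.2 OD600. Medium: synthetic complete medium. Read-out basis: median GFP fluorescence as percent of plate DMSO-well average. Signal: high-throughput flow cytometry of GFP, single-cell scatter gate. Schedule: 3 h treatment, 30 °C. Dosing: single compound dose, 10 µM final.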
(Flow cytometry measures light scatter and fluorescence of single cells or particles in a stream.)
With `CSc1nc(Nc2ccc(Cl)cc2)c(C#N)c(=O)[nH]1`, the GFP response vs DMSO was 106%.

`CC1=CN2C(=N)/C(=C/c3ccco3)C(=O)N=C2S1`: the GFP response vs DMSO is 101%. Next, `CNc1nc(N)c([N+](=O)[O-])c(Nc2ccccc2OC)n1`: 111%; `CNc1nc(N)c([N+](=O)[O-])c(Nc2cccc(Cl)c2)n1`: 131%. Next, `O=C(Nc1ccc(-c2nc3ccccc3o2)cc1)c1cccnc1`: 117%; `Oc1c(Cl)cc(Cl)c2cccnc12`: 188% (active).

Regarding `Cc1cn2c(N)c(C=C3C=C(Cl)C(=O)C(Cl)=C3)c(=O)nc2s1`, the GFP response vs DMSO is 108%. As for `COc1cc(OC)cc(C(=O)Nc2ccc(-c3nc4ccccc4o3)cc2)c1`, the GFP response vs DMSO was 106%. For `CNc1nc(C)c([N+](=O)[O-])c(Nc2ccc(OC)cc2)n1`, the GFP response vs DMSO was 108%. Take `COc1cccc(NC(=O)CC(C)=O)c1`: the GFP response vs DMSO was 101%. For `C/C(=N\NC(=O)c1ccccc1)c1ccccc1F`, the GFP response vs DMSO was 106%.

In the case of `C/C(=C\C(=O)c1ccccc1)Nc1cccc(O)c1`, the GFP response vs DMSO is 107%. With `O=C(O)CCS(=O)(=O)c1nc(-c2cccs2)cc(C(F)(F)F)n1`, the GFP response vs DMSO was 115%.

With `O=C(/C=C/Nc1cccc(O)c1)c1ccccc1`, the GFP response vs DMSO is 111%.

With `CSc1ccccc1OCc1cc(C(=O)N2CCN(C)C(c3ccccc3)C2)no1` (centres undefined), the GFP response vs DMSO is 107%.

Regarding `COc1ccc(OC)c2c(C)cc(C)nc12`, the GFP response vs DMSO was 103%. Take `CSc1nc(S(C)(=O)=O)nc2[nH]c(=O)[nH]c12`: the GFP response vs DMSO is 104%. Regarding `COc1ccc(Nc2nc(NN)nc(C)c2[N+](=O)[O-])cc1`, the GFP response vs DMSO is 100%.

`CCCC(=O)Nn1cnc2c(c1=O)C1(CCCCC1)Cc1ccccc1-2`: the GFP response vs DMSO is 103%. Consider `N#Cc1c(N)nc(N)nc1Nc1ccc(Br)cc1`, for which the GFP response vs DMSO was 104%.

For `Cc1cccc(N/C=C/C(=O)c2ccc(Cl)cc2)c1`, the GFP response vs DMSO was 110%. On to `Cc1ccc(Nc2cc(=O)[nH]c(=O)[nH]2)cc1C`, for which the GFP response vs DMSO is 104%. Take `O=C(N/N=C/c1ccccc1F)c1cccc2ccccc12`: the GFP response vs DMSO was 104%. In the case of `C/C(=C\C(=O)c1ccc(C)cc1)Nc1cccc(O)c1` it was 106%.

For the compound `COc1cccc(N/C=C/C(=O)c2ccc(C)cc2)c1`, the GFP response vs DMSO was 115%.

`CC1=CN2C(=N)/C(=C/c3ccc([N+](=O)[O-])o3)C(=O)N=C2S1`: the GFP response vs DMSO was 3330% (active). Regarding `CC(=O)C(CC(=O)N1CCCC1)C(=O)Nc1ccc(Cl)cc1` (centres undefined), the GFP response vs DMSO is 108%. Regarding `COc1ccccc1Nc1nc(NCCO)nc(N)c1[N+](=O)[O-]`, the GFP response vs DMSO was 104%. In the case of `CCC(=O)Nn1cnc2c(c1=O)C1(CCCCC1)Cc1ccccc1-2` it was 101%; in that of `C=CCNc1ncnc2ccccc12`, 103%.

As to `COCCNc1nc(N)c([N+](=O)[O-])c(Nc2ccc(F)cc2)n1`, the GFP response vs DMSO was 106%. Turning to `O=C(Nc1cccc2ccccc12)ON=C1CCCCC1`, the GFP response vs DMSO is 112%. For the compound `COC(=O)COc1c(Cl)cc(Cl)c2ccc(C)nc12`, the GFP response vs DMSO is 107%.

`C/C(=C\C(=O)c1ccc(Cl)cc1)Nc1ccc(Br)cc1`: the GFP response vs DMSO was 101%. As for `COc1cccc(N/C(C)=C/C(=O)c2ccc(Br)cc2)c1`, the GFP response vs DMSO was 103%. Consider `COc1cccc(N/C=C/C(=O)c2ccc(Cl)cc2)c1`, for which the GFP response vs DMSO was 111%.

On to `Cc1ccc(C(=O)Nc2nc(-c3ccccn3)cs2)o1`, for which the GFP response vs DMSO is 103%. For `O=C1c2ccccc2C(=O)c2c1cccc2N(CCO)CCO`, the GFP response vs DMSO is 100%. In the case of `C/C(=C\C(=O)c1ccccc1)Nc1ccc(O)cc1`, the GFP response vs DMSO is 101%.
